In ChEMBL document CHEMBL3232759, “Hepatoprotective effects of triterpenoids from Ganoderma cochlear” (J Nat Prod, 2014) one finds MNTC and Activity data, which are given here for 7 molecules.

Data set [1] is described as follows: Cytotoxicity against human HepG2 cells after 96 hrs by MTT assay. The data set is classed as cell-based. The settings on record: read-out: MTD. In a few lines:
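HepG2 cells seeded at 1 × 10^4 cells/well in MEM + 10% FBS, 24 h at 37 °C. Compounds diluted from DMSO stocks into MEM with 2% FBS (6.25, 12.5, 25, 50, 100, 200, 400 μM), DMSO kept below 1% (v/v). Added to monolayer; MTT read at OD570 after 96 h. % inhibition vs DMSO control; maximum nontoxic concentration determined.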
On the technique in general: Tetrazolium assays rely on reduction of a dye to a coloured formazan, in cell work by metabolically active cells.

For data set [2], the system named is HepG2. The experiment in a line: Hepatoprotective activity against H2O2-induced human HepG2 cells assessed as reduction in AST level at 3.88 uM after 24 hrs (reference value: 32.36 +/- 0.79 U/L). The data set is classed as functional. In short, it runs like this:
(§1)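 HepG2 cells in log phase seeded at 1 × 10^4 cells/well and held 24 h at 37 °C. Exposed to 3.2 mM H2O2 for 2 h at 37 °C, then to test compound in medium with DMSO for 24 h. ALT or AST read directly in the supernatant. Controls: DMSO-only cells and H2O2-only model. Test concentrations kept within each compound's MTT-determined maximum nontoxic level. Mean ± SD, n = 3; paired-sample test.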

The test system of data set [3] is HepG2. The experiment in a line: Hepatoprotective activity against H2O2-induced human HepG2 cells assessed as reduction in ALT level at 7.75 uM after 24 hrs (reference value: 23.22 +/- 1.22 U/L). The data set is classed as functional. In a few lines:
as §1

The test system of data set [4] is HepG2. The experiment in a line: Hepatoprotective activity against H2O2-induced human HepG2 cells assessed as reduction in AST level at 15.5 uM after 24 hrs (reference value: 32.36 +/- 0.79 U/L). The data set is classed as functional. In short, it runs like this: as §1
In data set [5] the test system is HepG2. The experiment in a line: Hepatoprotective activity against H2O2-induced human HepG2 cells assessed as reduction in AST level at 7.75 uM after 24 hrs (reference value: 32.36 +/- 0.79 U/L). The data set is classed as functional. In a few lines: as §1
For data set [6], the system named is HepG2. The experiment in a line: Hepatoprotective activity against H2O2-induced human HepG2 cells assessed as reduction in ALT level at 3.88 uM after 24 hrs (reference value: 23.22 +/- 1.22 U/L). The data set is classed as functional. In short, it runs like this: as §1
For data set [7], the system named is HepG2. The experiment in a line: Hepatoprotective activity against H2O2-induced human HepG2 cells assessed as reduction in ALT level at 15.5 uM after 24 hrs (reference value: 23.22 +/- 1.22 U/L). Format: functional. In short, it runs like this:
as §1

Data set [8] deals with HepG2. The experiment in a line: Hepatoprotective activity against H2O2-induced human HepG2 cells assessed as reduction in AST level at 59.90 uM after 24 hrs (reference value: 32.36 +/- 0.79 U/L). Format: functional. In a few lines: as §1
Data set [9] relates to HepG2. The experiment in a line: Hepatoprotective activity against H2O2-induced human HepG2 cells assessed as reduction in ALT level at 59.90 uM after 24 hrs (reference value: 23.22 +/- 1.22 U/L). The data set is classed as functional. In a few lines:
as §1

Data set [10] concerns HepG2. Briefly: Hepatoprotective activity against H2O2-induced human HepG2 cells assessed as reduction in ALT level at 29.95 uM after 24 hrs (reference value: 23.22 +/- 1.22 U/L). The data set is classed as functional. In a few lines:
as §1

Data set [11] relates to HepG2. The experiment in a line: Hepatoprotective activity against H2O2-induced human HepG2 cells assessed as reduction in AST level at 29.95 uM after 24 hrs (reference value: 32.36 +/- 0.79 U/L). The data set is classed as functional. In short, it runs like this:
as §1

Data set [12] has as its system HepG2. Briefly: Hepatoprotective activity against H2O2-induced human HepG2 cells assessed as reduction in ALT level at 14.98 uM after 24 hrs (reference value: 23.22 +/- 1.22 U/L). Format: functional. In a few lines:
as §1

Data set [13] has as its system HepG2. The experiment in a line: Hepatoprotective activity against H2O2-induced human HepG2 cells assessed as reduction in AST level at 14.98 uM after 24 hrs (reference value: 32.36 +/- 0.79 U/L). Format: functional. In short, it runs like this: as §1
Data set [14] deals with HepG2. The experiment in a line: Hepatoprotective activity against H2O2-induced human HepG2 cells assessed as reduction in AST level at 4.60 uM after 24 hrs (reference value: 32.36 +/- 0.79 U/L). Format: functional. In short, it runs like this: as §1
For data set [15], the system named is HepG2. Briefly: Hepatoprotective activity against H2O2-induced human HepG2 cells assessed as reduction in ALT level at 9.20 uM after 24 hrs (reference value: 23.22 +/- 1.22 U/L). Format: functional. In a few lines:
as §1

Data set [16] deals with HepG2. The experiment in a line: Hepatoprotective activity against H2O2-induced human HepG2 cells assessed as reduction in ALT level at 4.60 uM after 24 hrs (reference value: 23.22 +/- 1.22 U/L). The data set is classed as functional. In short, it runs like this: as §1
Data set [17] deals with HepG2. Briefly: Hepatoprotective activity against H2O2-induced human HepG2 cells assessed as reduction in AST level at 9.20 uM after 24 hrs (reference value: 32.36 +/- 0.79 U/L). Format: functional. In short, it runs like this:
as §1

Data set [18] has as its system HepG2. Briefly: Hepatoprotective activity against H2O2-induced human HepG2 cells assessed as reduction in ALT level at 18.40 uM after 24 hrs (reference value: 23.22 +/- 1.22 U/L). Format: functional. In short, it runs like this: as §1
Data set [19] relates to HepG2. Briefly: Hepatoprotective activity against H2O2-induced human HepG2 cells assessed as reduction in AST level at 18.40 uM after 24 hrs (reference value: 32.36 +/- 0.79 U/L). The data set is classed as functional. In a few lines: as §1
Data set [20] deals with HepG2. The experiment in a line: Hepatoprotective activity against H2O2-induced human HepG2 cells assessed as reduction in ALT level at 65.70 uM after 24 hrs (reference value: 23.22 +/- 1.22 U/L). Format: functional. In a few lines: as §1
For data set [21], the system named is HepG2. Briefly: Hepatoprotective activity against H2O2-induced human HepG2 cells assessed as reduction in AST level at 16.43 uM after 24 hrs (reference value: 32.36 +/- 0.79 U/L). The data set is classed as functional. In a few lines:
as §1

Data set [22] relates to HepG2. The experiment in a line: Hepatoprotective activity against H2O2-induced human HepG2 cells assessed as reduction in AST level at 32.85 uM after 24 hrs (reference value: 32.36 +/- 0.79 U/L). The data set is classed as functional. In a few lines:
as §1

The test system of data set [23] is HepG2. The experiment in a line: Hepatoprotective activity against H2O2-induced human HepG2 cells assessed as reduction in ALT level at 32.85 uM after 24 hrs (reference value: 23.22 +/- 1.22 U/L). Format: functional. In a few lines:
as §1

Data set [24] relates to HepG2. Briefly: Hepatoprotective activity against H2O2-induced human HepG2 cells assessed as reduction in AST level at 65.70 uM after 24 hrs (reference value: 32.36 +/- 0.79 U/L). Format: functional. In short, it runs like this: as §1
Data set [25] relates to HepG2. The experiment in a line: Hepatoprotective activity against H2O2-induced human HepG2 cells assessed as reduction in ALT level at 16.43 uM after 24 hrs (reference value: 23.22 +/- 1.22 U/L). Format: functional. In short, it runs like this: as §1

For `C=C(C)[C@@H]1C[C@@H]2O[C@@]1(CCC(=O)O)CC1=C2[C@]2(C)CC[C@H]([C@H](C)CCC(=O)OC)[C@@]2(C)CC1=O`, the MNTC at 96 h in [1] was determined as 74.6 µM.
For the molecule `C=C(C)[C@@H]1C[C@H](O)C2=C(C(=O)C[C@]3(C)[C@@H]([C@H](C)CCC(=O)O)CC[C@@]23C)[C@@]1(C)CCC(=O)OC`, in data set [1], the MNTC at 96 h was found to be 18.4 µM. Also, the Activity with HepG2 [2] stood at 28.23 U/L; in the data set on HepG2 [3], 19.32 U/L; in the data set on HepG2 [4], 26.19 U/L; in the data set with HepG2 [5], 26.54 U/L; with HepG2 [6] it was 21.01 U/L; with HepG2 [7], 19.73 U/L.
For `C=C(C)[C@@H]1C[C@H](O)C2=C(C(=O)C[C@]3(C)[C@@H]([C@H](C)CCC(=O)OC)CC[C@@]23C)[C@@]1(C)CCC(=O)O`, in data set [1], the MNTC at 96 h was determined as 15.5 µM.
For the molecule `C=C(C)[C@@H]1C[C@H](O)C2=C(C(=O)C[C@]3(C)[C@@H]([C@H](C)CCC(=O)OC)CC[C@@]23C)[C@@]1(C)CCC(=O)OC`, in data set [1], the MNTC at 96 h turned out to be 59.9 µM. The Activity in the data set on HepG2 [8] is reported as 22.11 U/L; with HepG2 [9] it was 17.81 U/L; in the data set on HepG2 [10], 18.51 U/L; in the data set on HepG2 [11], 26.77 U/L; in the data set on HepG2 [12] it was 19.32 U/L; with HepG2 [13] it was 28.28 U/L.
As for `CC(C)=CC[C@H](O)[C@@H](C)[C@H]1CC[C@@]2(C)C3=CC[C@H]4C(C)(C)[C@@H](O)CC[C@]4(C)C3=CC[C@]12C`, the MNTC at 96 h in data set [1] is 150 µM.
With `C=C(C)[C@@H]1C[C@H](O)C2=C(C(=O)C[C@]3(C)[C@@H]([C@H](C)CCC(=O)O)CC[C@@]23C)[C@@]1(C)CCC(=O)O`, the MNTC at 96 h in data set [1] was determined as 65.7 µM. For the same molecule, the Activity in the data set on HepG2 [14] came to 30.38 U/L; with HepG2 [15], 20.2 U/L; in the data set with HepG2 [16] it was 19.61 U/L; in the data set on HepG2 [17] it was 23.8 U/L; in the data set on HepG2 [18], 20.84 U/L; with HepG2 [19] it was 20.66 U/L.
Turning to `C[C@H]1C(=O)CC[C@@H]2[C@]1(C)CC[C@H]1[C@@]2(C)CC[C@@]2(C)[C@@H]3CC(C)(C)CC[C@]3(C)CC[C@]12C` [FRIEDELINE], the MNTC at 96 h in [1] is 15 µM. Moreover, the Activity came out at 16.06 U/L in the data set on HepG2 [20]; 29.45 U/L in the data set on HepG2 [21]; 25.43 U/L in the data set on HepG2 [22]; 18.27 U/L in the data set on HepG2 [23]; 19.09 U/L with HepG2 [24]; 18.92 U/L in the data set on HepG2 [25].
